Results: ChEMBL document CHEMBL4813982, “Novel pyrazolo[4,3-d]pyrimidine microtubule targeting agents (MTAs): Synthesis, structure-activity relationship, in vitro and in vivo evaluation as antitumor agents” (Bioorg Med Chem Lett, 2021)

What was measured:
Tubulin (Homo sapiens) = Tubulin (Homo sapiens) (UniProt P68371+Q9H4B7+P0DPH7+P68366+Q13509+Q71U36+P04350+Q3ZCM7+P07437+P68363+Q9BQE3+Q6PEY2+Q13885+Q9BVA1+Q9BUF5); assay: Inhibition of [3H]colchicine binding to tubulin (unknown origin) at 5 uM relative to control; format: protein-complex assay
Tubulin = assay: Inhibition of tubulin assembly (unknown origin); format: protein-complex assay, Homo sapiens
OVCAR-8 = assay: Antiproliferative activity against human OVCAR-8 cells; format: functional, cell-based
NCI/ADR-RES = assay: Antiproliferative activity against human NCI/ADR-RES cells overexpressing Pgp; format: functional, cell-based
[1] = Resistance ratio of IC50 for antiproliferative activity against human NCI/ADR-RES cells expressing Pgp to IC50 for antiproliferative activity against human OVCAR-8 cells; format: functional
How it was run: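 Resistance ratio: IC50 in Pgp-overexpressing NCI/ADR-RES cells divided by IC50 in parental OVCAR-8 cells.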

| Structure (SMILES) | inhibition (Tubulin (Homo sapiens)) | IC50 (Tubulin) | IC50 (OVCAR-8) | IC50 (NCI/ADR-RES) | Ratio IC50 [1] |
| --- | --- | --- | --- | --- | --- |
| COc1ccc(Nc2nc(C)nc3cc[nH]c23)cc1 | 0% |  |  |  |  |
| CN(c1ccc(OC(F)(F)F)cc1)c1nc(Cl)nc2cnn(C)c12 | 64% | 2900 nM | 880 nM | 730 nM | 0.83 |
